Assay results published in ChEMBL document CHEMBL1151854, “Dendrimers ended by non-symmetrical azadiphosphonate groups: synthesis and immunological properties” (Bioorg Med Chem Lett, 2009).
The source made the active and inactive calls. No cut-off for these calls is given here.

Tests used:
PBMC [1] = test: Activation of human PBMC assessed as down-regulation of CD14 expression at 2 uM after 4 days by flow cytometry; assay type: functional, cell-based
Procedure, shortened: (§1)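 Fresh blood from healthy adult donors; PBMC isolated on Ficoll-Paque gradient (800 g, 30 min, room temperature), washed twice and cultured at 1.5 million cells/mL in RPMI 1640 with penicillin/streptomycin, 1 mM pyruvate and 10% heat-inactivated FCS. Sterile-filtered dendrimer was added at the final concentration. Monocytes were gated by morphology. The readout was HLA-DR (FITC) or CD14 (PE-Pc5) staining, given as the mfi ratio versus isotype control. Three donors were tested.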

PBMC [2] = test: Activation of human PBMC assessed as down-regulation of HLA-DR expression at 20 uM after 4 days by flow cytometry; assay type: functional, cell-based; procedure, shortened: as §1
PBMC [3] = test: Activation of human PBMC assessed as down-regulation of CD14 expression at 20 uM after 4 days by flow cytometry; assay type: functional, cell-based; procedure, shortened: as §1
PBMC [4] = test: Activation of human PBMC assessed as down-regulation of HLA-DR expression at 2 uM after 4 days by flow cytometry; assay type: functional, cell-based; procedure, shortened: as §1
PBMC [5] = test: Activation of human PBMC assessed as down-regulation of CD14 expression by flow cytometry; assay type: functional, cell-based; procedure, shortened: as §1
[6] = Solubility in water; assay type: physicochemical; settings: buffer
PBMC [7] = test: Activation of human PBMC assessed as occurrence of bigger and granular monocytes by flow cytometry; assay type: functional, cell-based
Procedure, shortened: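 Donor PBMC were prepared on Ficoll-Paque and cultured in complete RPMI 1640 (10% heat-inactivated FCS, 1.5 million cells/mL) with sterile-filtered dendrimer at the final concentration. By flow cytometry (LSR-II), monocytes were selected on scatter morphology, and the read-out was an increase in cell size and granularity.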

PBMC [8] = test: Cytotoxicity against long-lasting cultures of human PBMC; assay type: cell-based
PBMC [9] = test: Activation of human PBMC assessed as down-regulation of HLA-DR expression by flow cytometry; assay type: functional, cell-based; procedure, shortened: as §1
PBMC [10] = test: Activation of human PBMC assessed as down-regulation of CD14 expression after 4 days by flow cytometry; assay type: functional, cell-based; procedure, shortened: as §1
PBMC [11] = test: Activation of human PBMC assessed as down-regulation of HLA-DR expression after 4 days by flow cytometry; assay type: functional, cell-based; procedure, shortened: as §1

solubility [6]	SMILES	Activity (PBMC [1])	Activity (PBMC [2])	Activity (PBMC [3])	Activity (PBMC [4])	Activity (PBMC [5])	Activity (PBMC [7])	Activity (PBMC [8])	Activity (PBMC [9])	Activity (PBMC [10])	Activity (PBMC [11])
	CN(CP(=O)(O)O)C(c1ccc(OP(=S)(Oc2ccc(C(N(C)CP(=O)(O)O)P(=O)(O)O)cc2)N(C)/N=C/c2ccc(OP3(Oc4ccc(/C=N/N(C)P(=S)(Oc5ccc(C(N(C)CP(=O)(O)O)P(=O)(O)O)cc5)Oc5ccc(C(N(C)CP(=O)(O)O)P(=O)(O)O)cc5)cc4)=NP(Oc4ccc(/C=N/N(C)P(=S)(Oc5ccc(C(N(C)CP(=O)(O)O)P(=O)(O)O)cc5)Oc5ccc(C(N(C)CP(=O)(O)O)P(=O)(O)O)cc5)cc4)(Oc4ccc(/C=N/N(C)P(=S)(Oc5ccc(C(N(C)CP(=O)(O)O)P(=O)(O)O)cc5)Oc5ccc(C(N(C)CP(=O)(O)O)P(=O)(O)O)cc5)cc4)=NP(Oc4ccc(/C=N/N(C)P(=S)(Oc5ccc(C(N(C)CP(=O)(O)O)P(=O)(O)O)cc5)Oc5ccc(C(N(C)CP(=O)(O)O)P(=O)(O)O)cc5)cc4)(Oc4ccc(/C=N/N(C)P(=S)(Oc5ccc(C(N(C)CP(=O)(O)O)P(=O)(O)O)cc5)Oc5ccc(C(N(C)CP(=O)(O)O)P(=O)(O)O)cc5)cc4)=N3)cc2)cc1)P(=O)(O)O (stereo not drawn)	Active	Active	Active	Active						
Soluble	CCCCN(CP(=O)([O-])O)C(c1ccc(OP(=S)(Oc2ccc(C(N(CCCC)CP(=O)([O-])O)P(=O)([O-])O)cc2)N(C)/N=C/c2ccc(OP3(Oc4ccc(/C=N/N(C)P(=S)(Oc5ccc(C(N(CCCC)CP(=O)([O-])O)P(=O)([O-])O)cc5)Oc5ccc(C(N(CCCC)CP(=O)([O-])O)P(=O)([O-])O)cc5)cc4)=NP(Oc4ccc(/C=N/N(C)P(=S)(Oc5ccc(C(N(CCCC)CP(=O)([O-])O)P(=O)([O-])O)cc5)Oc5ccc(C(N(CCCC)CP(=O)([O-])O)P(=O)([O-])O)cc5)cc4)(Oc4ccc(/C=N/N(C)P(=S)(Oc5ccc(C(N(CCCC)CP(=O)([O-])O)P(=O)([O-])O)cc5)Oc5ccc(C(N(CCCC)CP(=O)([O-])O)P(=O)([O-])O)cc5)cc4)=NP(Oc4ccc(/C=N/N(C)P(=S)(Oc5ccc(C(N(CCCC)CP(=O)([O-])O)P(=O)([O-])O)cc5)Oc5ccc(C(N(CCCC)CP(=O)([O-])O)P(=O)([O-])O)cc5)cc4)(Oc4ccc(/C=N/N(C)P(=S)(Oc5ccc(C(N(CCCC)CP(=O)([O-])O)P(=O)([O-])O)cc5)Oc5ccc(C(N(CCCC)CP(=O)([O-])O)P(=O)([O-])O)cc5)cc4)=N3)cc2)cc1)P(=O)([O-])O.[Na+].[Na+].[Na+].[Na+].[Na+].[Na+].[Na+].[Na+].[Na+].[Na+].[Na+].[Na+].[Na+].[Na+].[Na+].[Na+].[Na+].[Na+].[Na+].[Na+].[Na+].[Na+].[Na+].[Na+] (stereo not drawn)	Active	Active	Active	Active	Active	Active	Toxic	Active		
Soluble	C=CCN(CP(=O)([O-])O)C(c1ccc(OP(=S)(Oc2ccc(C(N(CC=C)CP(=O)([O-])O)P(=O)([O-])O)cc2)N(C)/N=C/c2ccc(OP3(Oc4ccc(/C=N/N(C)P(=S)(Oc5ccc(C(N(CC=C)CP(=O)([O-])O)P(=O)([O-])O)cc5)Oc5ccc(C(N(CC=C)CP(=O)([O-])O)P(=O)([O-])O)cc5)cc4)=NP(Oc4ccc(/C=N/N(C)P(=S)(Oc5ccc(C(N(CC=C)CP(=O)([O-])O)P(=O)([O-])O)cc5)Oc5ccc(C(N(CC=C)CP(=O)([O-])O)P(=O)([O-])O)cc5)cc4)(Oc4ccc(/C=N/N(C)P(=S)(Oc5ccc(C(N(CC=C)CP(=O)([O-])O)P(=O)([O-])O)cc5)Oc5ccc(C(N(CC=C)CP(=O)([O-])O)P(=O)([O-])O)cc5)cc4)=NP(Oc4ccc(/C=N/N(C)P(=S)(Oc5ccc(C(N(CC=C)CP(=O)([O-])O)P(=O)([O-])O)cc5)Oc5ccc(C(N(CC=C)CP(=O)([O-])O)P(=O)([O-])O)cc5)cc4)(Oc4ccc(/C=N/N(C)P(=S)(Oc5ccc(C(N(CC=C)CP(=O)([O-])O)P(=O)([O-])O)cc5)Oc5ccc(C(N(CC=C)CP(=O)([O-])O)P(=O)([O-])O)cc5)cc4)=N3)cc2)cc1)P(=O)([O-])O.[Na+].[Na+].[Na+].[Na+].[Na+].[Na+].[Na+].[Na+].[Na+].[Na+].[Na+].[Na+].[Na+].[Na+].[Na+].[Na+].[Na+].[Na+].[Na+].[Na+].[Na+].[Na+].[Na+].[Na+] (stereo not drawn)	Active	Active	Active	Active	Active	Active		Active	Dose-dependent effect	Dose-dependent effect
